Data taken from ChEMBL document CHEMBL3045170, “Synthesis and biological activity of organotin 4-methyl-1,2,3-thiadiazole-5-carboxylates and benzo[1,2,3]thiadiazole-7-carboxylates” (J Agric Food Chem, 2010).

Assays:
Format in all cases: functional
Details in all cases: for inhibition of growth at 50 µg/mL: 48 h, read-out: GI
[1] = test system: Botryosphaeria berengeriana; assay: Fungicidal activity against Botryosphaeria berengeriana assessed as growth inhibition at 50 ug/ml after 2 days
How it was run: (§1)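 Poisoned-plate mycelial growth assay. The test sample was mixed into molten potato dextrose agar in a Petri dish before it set. Fungus was inoculated and incubated at 24-26 °C. Colony spread diameter was measured after 2 days, and percent growth inhibition was calculated relative to the corresponding control plate.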

Alternaria solani = assay: Fungicidal activity against Alternaria solani assessed as growth inhibition at 50 ug/ml after 2 days; how it was run: as §1
Botrytis cinerea = assay: Fungicidal activity against Botryotinia fuckeliana assessed as growth inhibition at 50 ug/ml after 2 days; how it was run: as §1
Fusarium graminearum = assay: Fungicidal activity against Fusarium graminearum assessed as growth inhibition at 50 ug/ml after 2 days
How it was run: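 Mycelial growth test on potato dextrose agar (9 mL) in Petri dishes, with the plate mixed thoroughly before setting. Gibberella zeae inoculated and cultured at 24-26 °C. Colony spread diameter measured after 2 days, and growth inhibition calculated relative to the corresponding control.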

Mycosphaerella arachidis = assay: Fungicidal activity against Mycosphaerella arachidis assessed as growth inhibition at 50 ug/ml after 2 days; how it was run: as §1

| Compound | inhibition of growth at 50 µg/mL [1] | inhibition of growth at 50 µg/mL (Alternaria solani) | inhibition of growth at 50 µg/mL (Botrytis cinerea) | inhibition of growth at 50 µg/mL (Fusarium graminearum) | inhibition of growth at 50 µg/mL (Mycosphaerella arachidis) | growth inhibition (GI) [1] | growth inhibition (GI) (Alternaria solani) | growth inhibition (GI) (Botrytis cinerea) | growth inhibition (GI) (Fusarium graminearum) | growth inhibition (GI) (Mycosphaerella arachidis) |
| --- | --- | --- | --- | --- | --- | --- | --- | --- | --- | --- |
| O=C(O)c1cccc2nnsc12 [1,2,3-benzothia-diazole-7-carboxylic acid] | 40.5% | 42.4% | 72.1% | 60.7% | 30.8% |  |  |  |  |  |
| CCCC1COC(Cn2cncn2)(c2ccc(Cl)cc2Cl)O1 (stereo not given) [PROPICONAZOLE] | 100% | 89.2% | 100% | 100% | 100% |  |  |  |  |  |
| dibutylstannanediyl dibenzo[d][1,2,3]thiadiazole-7-carboxylate |  |  |  |  |  | 27.3% | 19.8% | 29.7% | 58.3% | 23.1% |
| diethylstannanediyl dibenzo[d][1,2,3]thiadiazole-7-carboxylate |  |  |  |  |  | 36.7% | 32.3% | 43.2% | 50% | 20.5% |
| tributylstannyl benzo[d][1,2,3]thiadiazole-7-carboxylate |  |  |  |  |  | 97.2% | 92.5% | 98.2% | 92.9% | 97.4% |
| tricyclohexylstannyl benzo[d][1,2,3]thiadiazole-7-carboxylate |  |  |  |  |  | 92.5% | 50% | 94.1% | 50% | 76.7% |
| triethylstannyl benzo[d][1,2,3]thiadiazole-7-carboxylate |  |  |  |  |  | 100% | 100% | 100% | 100% | 100% |
| triphenylstannyl benzo[d][1,2,3]thiadiazole-7-carboxylate |  |  |  |  |  | 97.2% | 92.5% | 91.9% | 54.8% | 71.8% |
